In brackets after ≈: the same amount, converted by molar mass. Activity calls are given as the source filed them. The rule behind the calls is not given here.
Assays:
[1] = system: Hepatitis C virus; assay: Antiviral activity against HCV expressing E1E2 glycoprotein with Vpr-deficient HIV vector assessed as inhibition of viral entry in human Huh7 cells at 20 ug/ml measured after 72 hrs by luciferase reporter gene assay; format: functional, organism-based; conditions: Hepacivirus hominis, Huh-7
Outline: (§1)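 HCVpp (E1E2 with HIV luciferase vector, made in 293T) was mixed at room temperature with 20 µg/mL compound and added to Huh7 cells for 6 h, then replaced by growth medium. Cells were lysed at 72 h postinfection and luciferase read as % inhibition. Samples in duplicate, experiments repeated at least three times.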

[2] = system: Hepatitis C virus; assay: Antiviral activity against HCV expressing E1E2 glycoprotein with Vpr-deficient HIV vector assessed as inhibition of viral entry in human Huh7 cells at 20 ug/ml after 72 hrs by luciferase reporter gene assay in presence of beta-glucosidase enzyme for 0.5 hrs; format: functional, Hepacivirus hominis; conditions: Huh-7
Outline: (§2)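 Iridoid glucosides were hydrolysed with β-glucosidase for 0.5 h or 4 h before testing at 20 µg/mL. Hydrolysates were mixed at rt with HCVpp and incubated with Huh7 cells for 6 h, then the medium was changed. Luciferase was read at 72 h postinfection as % inhibition. Duplicates, ≥3 experiments.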

[3] = system: Hepatitis C virus; assay: Antiviral activity against HCV expressing E1E2 glycoprotein with Vpr-deficient HIV vector assessed as inhibition of viral entry in human Huh7 cells at 20 ug/ml after 72 hrs by luciferase reporter gene assay in presence of beta-glucosidase enzyme for 4 hrs; format: functional, Hepacivirus hominis; conditions: Huh-7; outline: as §2
[4] = system: Hepatitis C virus; assay: Antiviral activity against HCV expressing E1E2 glycoprotein with Vpr-deficient HIV vector assessed as inhibition of pseudoparticle entry in human Huh7 cells at 100 ug/ml preincubated for 20 mins measured after 72 hrs by luciferase reporter gene assay; format: functional; conditions: Huh-7
Outline: (§3)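 HCV E1E2 or VSVG pseudoviruses were made by cotransfecting 293T cells with the envelope plasmid and pNL4-3-Luc-R-E-, then harvested at 48 h and filtered. Each pseudovirus was preincubated 20 min at rt with 100 µg/mL sample or DMSO, then put on Huh7 cells for 6 h before the medium was replaced. Luciferase was read at 72 h as % of no-drug control. Duplicates, ≥3 experiments.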

[5] = system: Hepatitis C virus; assay: Antiviral activity against HCV expressing E1E2 glycoprotein with Vpr-deficient HIV vector assessed as inhibition of pseudoparticle entry in human Huh7 cells preincubated for 20 mins measured after 72 hrs by luciferase reporter gene assay; format: functional, organism-based, Hepacivirus hominis; conditions: Huh-7
Outline: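 HCV E1E2/HIV-luciferase pseudovirus was preincubated 20 min at rt with a range of concentrations in µg/mL and incubated with Huh7 cells (8 × 10^4 per well, seeded the day before) for 6 h, then the medium was replaced. Luciferase was measured at 72 h and expressed as % of no-drug control. IC50 came from the concentration-response. Duplicates, ≥3 repeats.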

[6] = system: Vesicular stomatitis virus; assay: Antiviral activity against VSV with Vpr-deficient HIV vector assessed as inhibition of VSVG pseudo-particle entry in human Huh7 cells at 100 ug/ml preincubated for 20 mins measured after 72 hrs by luciferase reporter gene assay; format: functional, organism-based; conditions: Huh-7; outline: as §3
[7] = Cytotoxicity against human HepG2(2.2.15) cells at 50 ug/ml; format: cell-based
[8] = target: T1, CD81 antigen (Homo sapiens) (UniProt P60033); assay: Inhibition of human recombinant GST-tagged CD81 protein assessed as HCV E1E2 binding after 1 hr by Western blot analysis
T1 sequence (whole entry): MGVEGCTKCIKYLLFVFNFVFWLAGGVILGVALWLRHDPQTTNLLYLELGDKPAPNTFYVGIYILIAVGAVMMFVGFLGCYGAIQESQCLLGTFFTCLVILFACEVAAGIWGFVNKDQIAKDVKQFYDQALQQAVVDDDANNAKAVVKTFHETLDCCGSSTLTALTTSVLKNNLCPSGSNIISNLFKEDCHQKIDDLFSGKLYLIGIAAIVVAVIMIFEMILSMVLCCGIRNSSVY
Outline: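 Lysates of 293T cells expressing HCV E1E2 were taken 48 h post-transfection in 0.5% Triton X-100 buffer with protease inhibitor and clarified. They were rocked with 50 µg/mL compound or DMSO and 5 µg CD81-GST (large extracellular loop of human CD81) at 4 °C for 16 h. Glutathione beads were added for 1 h at 4 °C, then washed. Western blot for E2 and GST; GST alone served as control.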

[9] = system: Hepatitis C virus; assay: Antiviral activity against HCV infected in human Huh7 cells assessed as inhibition of viral replication after 48 hrs by NS5A staining; conditions: Huh-7, 48 h
[10] = system: Hepatitis C virus; assay: Antiviral activity against HCV expressing E1E2 glycoprotein with Vpr-deficient HIV vector assessed as inhibition of viral entry in human Huh7 cells at 20 ug/ml after 72 hrs by luciferase reporter gene assay; format: functional, Hepacivirus hominis; conditions: Huh-7, 72 h; outline: as §1

| SMILES | Activity [1] | inhibition at 20 µg/mL [2] [%] | inhibition at 20 µg/mL [3] [%] | Activity [8] | IC50 [9] [µg/mL] | further results |
| --- | --- | --- | --- | --- | --- | --- |
| C[C@H]1[C@H]2[C@H](O[C@@H]3O[C@H](CO)[C@@H](O)[C@H](O)[C@H]3O)OC=C(C(=O)O)[C@H]2C[C@@H]1O | inactive | -21.6 | 5.3 |  |  |  |
| COC(=O)C1=CO[C@@H](O[C@@H]2O[C@H](CO)[C@@H](O)[C@H](O)[C@H]2O)[C@@H]2[C@H](C)[C@@H](O)C[C@H]12 | inactive | -12.7 | 0.4 |  |  |  |
| COC(=O)C1=CO[C@@H](O[C@@H]2O[C@H](CO)[C@@H](O)[C@H](O)[C@H]2O)[C@H]2[C@@H]1[C@H](O)[C@H](O)[C@]2(C)O | inactive |  |  |  |  | Activity ([4]; Hepacivirus hominis): inactive |
| OCC1=C[C@@H](O)[C@@H]2C=CO[C@@H](O[C@@H]3O[C@H](CO)[C@@H](O)[C@H](O)[C@H]3O)[C@H]12 | inactive |  |  |  |  |  |
| COC(=O)C1=COC(O)[C@H]2[C@@H]1[C@H](O)[C@H](O)C2(C)O (mixture of isomers) | inactive |  |  | inactive | 15 | IC50 [5]: 2310 nM; inhibition at 100 µg/mL [4]: 50%; Activity [6]: inactive; Activity [7]: Non-toxic |
| O=C(OCC1=C[C@@H](O)[C@@H]2C=CO[C@@H](O[C@@H]3O[C@H](CO)[C@@H](O)[C@H](O)[C@H]3O)[C@H]12)c1ccc(O)cc1 [AGNUSIDE] | inactive | 12.9 | 20.3 |  |  |  |
| O=C(/C=C/c1ccc(O)cc1)OCC1=C[C@@H](O)[C@@H]2C=CO[C@@H](O[C@@H]3O[C@H](CO)[C@@H](O)[C@H](O)[C@H]3O)[C@H]12 [EUROSTOSIDE] | inactive | 46.6 | 56.6 | inactive | 20 (≈ 40.6 µM) |  |
| COC(=O)C1=CO[C@@H](O[C@@H]2O[C@H](CO)[C@@H](O)[C@H](O)[C@H]2O)[C@H]2[C@@H]1C=C[C@@]2(O)CO [GARDENOSIDE] | inactive | -3.4 | 21.1 |  |  |  |
| COC(=O)C1=CO[C@@H](O)[C@@H]2C(CO)=CC[C@H]12 [GENIPIN] |  |  |  | inactive | 20 (≈ 88.4 µM) | inhibition at 20 µg/mL [10]: 73.2% |
| COC(=O)C1=CO[C@@H](O[C@@H]2O[C@H](CO)[C@@H](O)[C@H](O)[C@H]2O)[C@@H]2C(CO)=CC[C@H]12 [GENIPOSIDE] | inactive | 9.8 | 17.1 |  |  | inhibition at 20 µg/mL [10]: 1.1% |
| C[C@]1(OC(=O)/C=C/c2ccccc2)C[C@@H](O)[C@]2(O)C=CO[C@@H](O[C@@H]3O[C@H](CO)[C@@H](O)[C@H](O)[C@H]3O)[C@@H]21 [HARPAGOSIDE] | inactive | -41.7 | 17.1 |  |  | inhibition at 20 µg/mL [10]: 2.1% |
| C[C@@H]1[C@H]2[C@H](O[C@@H]3O[C@H](CO)[C@@H](O)[C@H](O)[C@H]3O)OC=C(C(=O)O)[C@H]2C[C@@H]1O [LOGANIC ACID] | inactive | 39.4 | 52.5 | inactive | 11 (≈ 29.2 µM) |  |
| COC(=O)C1=CO[C@@H](O[C@@H]2O[C@H](CO)[C@@H](O)[C@H](O)[C@H]2O)[C@@H]2[C@@H](C)[C@@H](O)C[C@H]12 [LOGANIN] | inactive | 24.8 | 41.4 | inactive | 16 (≈ 41 µM) |  |
| COc1cc(C(=O)O[C@H]2[C@@H]3C=CO[C@@H](O[C@@H]4O[C@H](CO)[C@@H](O)[C@H](O)[C@H]4O)[C@@H]3[C@@]3(CO)O[C@@H]23)ccc1O [PICROSIDE II] | inactive | 31.6 | 59.4 |  |  |  |
| COC(=O)C1=CO[C@@H](O[C@@H]2O[C@H](CO)[C@@H](O)[C@H](O)[C@H]2O)[C@H]2[C@@H]1[C@H](O)C[C@]2(C)O [SHANZHISIDE METHYL ESTER] | inactive | 49 | 61.2 | inactive | 18 (≈ 44.3 µM) | inhibition at 20 µg/mL [10]: -13.1% |
| COC(=O)C1=CO[C@@H](O[C@@H]2O[C@H](CO)[C@@H](O)[C@H](O)[C@H]2O)[C@H]2[C@@H]1C(=O)C[C@@H]2C [VERBENALIN] | inactive | 21.9 | 43.4 |  |  |  |

— ChEMBL document CHEMBL1153732, “Lamiridosins, hepatitis C virus entry inhibitors from Lamium album” (J Nat Prod, 2009)
